The term inhibition denotes how much of the control response was suppressed.

The record followed here is ChEMBL document CHEMBL2040850, “Indole based cyclooxygenase inhibitors: synthesis, biological evaluation, docking and NMR screening” (Eur J Med Chem, 2012).

SMILES strings stand for the structures. Active and inactive are the calls of the source. The rule behind the calls is not given here.

The target in one experiment is Prostaglandin G/H synthase 1 (Ovis aries) (UniProt P05979). The experiment can be described thus: Inhibition of ovine COX1 assessed as PGE2 formation at 50 uM by enzyme immunoassay.
Conditions: not given
As for `CS(=O)(=O)c1ccc2c(c1)c(Cc1ccc(Cl)cc1)cn2CC(O)CC(F)(F)F` (stereo not given), the inhibition was 8%.

Consider `NS(=O)(=O)c1ccc2[nH]cc(Cc3ccc(Br)cc3)c2c1`, for which the inhibition came out at 19%.

In the case of `CS(=O)(=O)c1ccc2c(c1)c(Cc1ccc(Br)cc1)cn2C=CCC(F)(F)F` (mixture of isomers), the inhibition is 20%.

Consider `NS(=O)(=O)c1ccc2[nH]c(Cc3ccc(Br)cc3)c(Cc3ccc(Br)cc3)c2c1`, for which the inhibition is 35%.

Take `NS(=O)(=O)c1ccc2[nH]cc(Cc3ccc(F)cc3)c2c1`: the inhibition amounted to 40%.

On to `NS(=O)(=O)c1ccc(Cc2c[nH]c3ccc(Br)cc23)cc1`, for which the inhibition came to 11%.

On to `CS(=O)(=O)c1ccc2c(c1)c(Cc1ccc(Cl)cc1)cn2C=CCC(F)(F)F` (mixture of isomers), for which the inhibition was found to be 11%.

On to `CS(=O)(=O)c1ccc2c(c1)c(Cc1ccc(F)cc1)cn2C=CCC(F)(F)F` (mixture of isomers), for which the inhibition is 8%.

Turning to `CS(=O)(=O)c1ccc2c(c1)c(Cc1ccc(F)cc1)cn2CC(O)CC(F)(F)F` (stereo not given), the inhibition was found to be 14%.

In the case of `NS(=O)(=O)c1ccc2[nH]c(Cc3ccc(F)cc3)c(Cc3ccc(F)cc3)c2c1`, the inhibition worked out at 18%.

Regarding `CS(=O)(=O)c1ccc2c(c1)c(Cc1ccc(Br)cc1)cn2CC(O)CC(F)(F)F` (stereo not given), the inhibition is 12%.

Take `NS(=O)(=O)c1ccc2[nH]c(Cc3ccc(Cl)cc3)c(Cc3ccc(Cl)cc3)c2c1`: the inhibition was 41%.

As for `CS(=O)(=O)c1ccc2[nH]c(Cc3ccc(Cl)cc3)c(Cc3ccc(Cl)cc3)c2c1`, the inhibition is 25%.

In the case of `NS(=O)(=O)c1ccc2[nH]cc(Cc3ccc(Cl)cc3)c2c1`, the inhibition stood at 21%.

The next experiment concerns the target Prostaglandin G/H synthase 2 (Homo sapiens) (UniProt P35354). The experiment can be described thus: Inhibition of recombinant human COX2 assessed as PGE2 formation at 100 uM by enzyme immunoassay.
Conditions: not given
In the case of `CS(=O)(=O)c1ccc2[nH]c(Cc3ccc(F)cc3)c(Cc3ccc(F)cc3)c2c1`, the inhibition result was “inactive”.

Consider `CS(=O)(=O)c1ccc2[nH]c(Cc3ccc(Br)cc3)c(Cc3ccc(Br)cc3)c2c1`, for which the inhibition result was “inactive”.

Consider `CS(=O)(=O)c1ccc2[nH]c(Cc3ccc(Cl)cc3)c(Cc3ccc(Cl)cc3)c2c1`, for which the inhibition result was “inactive”.

For a further experiment, the target named is T1, Prostaglandin G/H synthase 2 (Ovis aries) (UniProt P79208).
T1 sequence (whole entry): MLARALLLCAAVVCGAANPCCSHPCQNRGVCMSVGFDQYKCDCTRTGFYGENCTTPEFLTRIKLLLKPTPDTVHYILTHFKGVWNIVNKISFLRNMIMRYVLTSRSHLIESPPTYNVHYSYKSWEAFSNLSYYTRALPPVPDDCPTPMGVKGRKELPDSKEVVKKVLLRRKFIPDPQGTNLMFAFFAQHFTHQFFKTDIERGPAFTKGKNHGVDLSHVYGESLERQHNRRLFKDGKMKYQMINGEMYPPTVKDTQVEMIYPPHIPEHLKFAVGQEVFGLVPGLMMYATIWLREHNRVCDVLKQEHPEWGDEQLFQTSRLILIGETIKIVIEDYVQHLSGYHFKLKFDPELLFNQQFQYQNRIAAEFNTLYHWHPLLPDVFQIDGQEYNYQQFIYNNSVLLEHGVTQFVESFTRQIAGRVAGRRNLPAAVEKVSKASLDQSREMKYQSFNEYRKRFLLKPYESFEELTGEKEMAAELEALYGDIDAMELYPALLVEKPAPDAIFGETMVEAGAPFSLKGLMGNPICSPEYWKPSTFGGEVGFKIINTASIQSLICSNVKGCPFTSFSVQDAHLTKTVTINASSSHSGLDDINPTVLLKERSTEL
The experiment is described as follows: Reversible binding affinity to sheep placenta COX2 at 300 uM by STD-NMR spectroscopy.
Conditions: not given
The method, boiled down: (§1)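 STD-NMR of ligand binding to COX-1 (ram seminal vesicle) or COX-2 (sheep placenta) in 80 mM Tris–HCl pH 8.0 with 0.1% Tween 20 and 300 µM DDC. Final mixture was about 3 µM enzyme and 300 µM ligand, added from a 2 mM DMSO-d6 stock. Protein irradiated at -300 Hz with 51 shaped 90° pulses (2.5 s total saturation), 20 ms spin-lock filter, 1024 transients.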
Turning to `NS(=O)(=O)c1ccc2[nH]c(Cc3ccc(F)cc3)c(Cc3ccc(F)cc3)c2c1`, the result was Active.

Another experiment deals with T2, Prostaglandin G/H synthase 1 (Ovis aries) (UniProt P05979).
T2 sequence (whole entry): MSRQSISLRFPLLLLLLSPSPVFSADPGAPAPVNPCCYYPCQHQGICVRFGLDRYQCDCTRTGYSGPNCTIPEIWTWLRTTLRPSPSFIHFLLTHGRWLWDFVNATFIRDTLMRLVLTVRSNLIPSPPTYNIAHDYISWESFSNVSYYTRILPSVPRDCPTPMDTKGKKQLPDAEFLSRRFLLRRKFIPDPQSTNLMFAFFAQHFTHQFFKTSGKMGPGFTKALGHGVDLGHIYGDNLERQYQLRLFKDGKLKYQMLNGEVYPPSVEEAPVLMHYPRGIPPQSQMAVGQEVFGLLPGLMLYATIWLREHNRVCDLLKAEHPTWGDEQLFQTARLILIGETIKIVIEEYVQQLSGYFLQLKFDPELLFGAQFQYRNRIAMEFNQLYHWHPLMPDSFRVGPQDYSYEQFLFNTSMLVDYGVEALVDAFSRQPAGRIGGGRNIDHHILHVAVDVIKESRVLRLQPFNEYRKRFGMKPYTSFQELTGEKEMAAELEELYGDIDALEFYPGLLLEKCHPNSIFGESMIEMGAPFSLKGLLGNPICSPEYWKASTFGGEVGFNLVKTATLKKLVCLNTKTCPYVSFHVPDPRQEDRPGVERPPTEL
Assay: not given
Particulars: 1 uM.
In turn, `COc1ccc2c(c1)c(CC(=O)O)c(C)n2C(=O)c1ccc(Cl)cc1` gave an inhibition of 46%.

The next experiment addresses Prostaglandin G/H synthase 2 (Homo sapiens) (UniProt P35354). The experiment can be described thus: Inhibition of human COX2 assessed as PGE2 formation at 100 uM by enzyme immunoassay.
Conditions: not given
Regarding `CS(=O)(=O)c1ccc2c(c1)c(Cc1ccc(Cl)cc1)cn2CC(O)CC(F)(F)F` (stereo not given), the inhibition was 34%.

For `CS(=O)(=O)c1ccc2c(c1)c(Cc1ccc(Br)cc1)cn2C=CCC(F)(F)F` (mixture of isomers), the inhibition was determined as 19%.

Consider `CS(=O)(=O)c1ccc2[nH]cc(Cc3ccc(Br)cc3)c2c1`, for which the inhibition came to 26%.

`NS(=O)(=O)c1ccc2[nH]cc(Cc3ccc(F)cc3)c2c1`: the inhibition stood at 20%.

Turning to `NS(=O)(=O)c1ccc(Cc2c[nH]c3ccc(Br)cc23)cc1`, the inhibition is 27%.

`CS(=O)(=O)c1ccc2c(c1)c(Cc1ccc(Cl)cc1)cn2C=CCC(F)(F)F` (mixture of isomers): the inhibition worked out at 23%.

In the case of `CS(=O)(=O)c1ccc2c(c1)c(Cc1ccc(F)cc1)cn2C=CCC(F)(F)F` (mixture of isomers), the inhibition is 18%.

Take `CS(=O)(=O)c1ccc2c(c1)c(Cc1ccc(F)cc1)cn2CC(O)CC(F)(F)F` (stereo not given): the inhibition worked out at 9%.

As to `CS(=O)(=O)c1ccc2c(c1)c(Cc1ccc(Br)cc1)cn2CC(O)CC(F)(F)F` (stereo not given), the inhibition was 15%.

As to `NS(=O)(=O)c1ccc2[nH]cc(Cc3ccc(Cl)cc3)c2c1`, the inhibition amounted to 31%.

With `CS(=O)(=O)c1ccc2[nH]cc(Cc3ccc(Cl)cc3)c2c1`, the inhibition was found to be 24%.

The target in another experiment is T2, Prostaglandin G/H synthase 1 (Ovis aries). The experiment is described as follows: Reversible binding affinity to ram seminal vesicle COX1 at 300 uM by STD-NMR spectroscopy.
Conditions: not given
An outline of the steps: as §1
With `NS(=O)(=O)c1ccc2[nH]cc(Cc3ccc(F)cc3)c2c1`, the outcome was Active.

In a further experiment the target is T3, Prostaglandin G/H synthase 2 (Homo sapiens) (UniProt P35354).
T3 sequence (whole entry): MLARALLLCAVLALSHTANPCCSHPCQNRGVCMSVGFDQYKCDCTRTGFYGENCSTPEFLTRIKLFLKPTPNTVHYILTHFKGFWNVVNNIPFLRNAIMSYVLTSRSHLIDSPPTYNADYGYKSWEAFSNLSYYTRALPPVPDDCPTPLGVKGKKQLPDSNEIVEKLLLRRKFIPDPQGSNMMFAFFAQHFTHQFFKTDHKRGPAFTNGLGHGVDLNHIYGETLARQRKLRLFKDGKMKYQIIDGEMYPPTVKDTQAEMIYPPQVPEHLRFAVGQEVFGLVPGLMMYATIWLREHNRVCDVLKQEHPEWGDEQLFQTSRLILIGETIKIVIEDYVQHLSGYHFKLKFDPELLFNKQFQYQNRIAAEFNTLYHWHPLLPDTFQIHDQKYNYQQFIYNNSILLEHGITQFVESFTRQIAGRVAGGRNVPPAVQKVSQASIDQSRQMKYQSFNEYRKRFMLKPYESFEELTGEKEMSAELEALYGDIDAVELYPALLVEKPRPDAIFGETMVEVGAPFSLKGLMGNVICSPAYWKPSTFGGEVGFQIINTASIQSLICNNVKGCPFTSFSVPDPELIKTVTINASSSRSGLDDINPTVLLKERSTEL
The experiment can be described thus: Inhibition of recombinant human COX2 assessed as PGF2alpha formation at 50 uM by enzyme immunoassay.
Conditions: not given
As to `CS(=O)(=O)c1ccc2c(c1)c(Cc1ccc(Cl)cc1)cn2CC(O)CC(F)(F)F` (stereo not given), the inhibition came out at 20%.

Take `NS(=O)(=O)c1ccc2[nH]cc(Cc3ccc(Br)cc3)c2c1`: the inhibition worked out at 23%.

Consider `CS(=O)(=O)c1ccc2c(c1)c(Cc1ccc(Br)cc1)cn2C=CCC(F)(F)F` (mixture of isomers), for which the inhibition stood at 21%.

Take `NS(=O)(=O)c1ccc2[nH]cc(Cc3ccc(F)cc3)c2c1`: the inhibition stood at 32%.

In the case of `NS(=O)(=O)c1ccc(Cc2c[nH]c3ccc(Br)cc23)cc1`, the inhibition turned out to be 22%.

In the case of `CS(=O)(=O)c1ccc2c(c1)c(Cc1ccc(F)cc1)cn2C=CCC(F)(F)F` (mixture of isomers), the inhibition turned out to be 12%.

As to `CS(=O)(=O)c1ccc2c(c1)c(Cc1ccc(Br)cc1)cn2CC(O)CC(F)(F)F` (stereo not given), the inhibition came to 23%.

As for `CS(=O)(=O)c1ccc2[nH]c(Cc3ccc(Cl)cc3)c(Cc3ccc(Cl)cc3)c2c1`, the inhibition was 24%.

Consider `NS(=O)(=O)c1ccc2[nH]cc(Cc3ccc(Cl)cc3)c2c1`, for which the inhibition was 32%.
